Measurements published in paper PMC10441371 (bioRxiv, 2023).
“Also recorded” adds a separate entry of the source. Where a name gives a salt, the structure may show the parent alone. Read-outs that look alike come from different tables or passages of the source.

Experiments:
[1] = system: SULT2A1; settings: ref Parker et al., 2018; cited from earlier work
[2] = system: SULT1E1; settings: ref Parker et al., 2018; cited from earlier work
[3] = system: N27 cell line; settings: ref Rodriguez et al., 2018; cited from earlier work
[4] = system: SH-SY5Y cell line; settings: ref Rodriguez et al., 2018; cited from earlier work
[5] = format: in vivo, Sprague Dawley rats; settings: for Levels in liver, mean (SD): wet weight; for Detection in the brain: PCB 52 exposed rats
[6] = General toxicity: body and organ weights after IP exposure; format: in vivo, Sprague Dawley rats
Procedure, shortened: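 Rats were female Sprague Dawley, 4–5 weeks old and 75–100 g, acclimated 1 week. Each received a single IP dose of corn oil vehicle or test compound at 1, 10 or 100 mg/kg BW. Body weight was recorded at 5 time points over 3 weeks. After CO2 euthanasia, liver, spleen and thymus were excised; liver weight was adjusted for body weight. Groups were compared by one-way ANOVA with Tukey, p<0.05.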

[7] = system: endogenous serum metabolites; assay: Targeted metabolomics of serum samples; format: in vivo, Sprague Dawley rats; settings: 0 to 100 mg/kg BW IP, 3 weeks
Procedure, shortened: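 In female Sprague Dawley rats, serum was taken 3 weeks after a single IP dose of vehicle or 1–100 mg/kg test compound. Heart blood clotted ≥30 min at room temperature and was spun at 2,500 g (10 min, 4°C). Extracts (solvent:sample 18:1, −20°C 1 h) were methoximated (60°C 1 h), then TMS-derivatized (60°C 30 min). GC-Orbitrap analysis used EI full scan m/z 56.7–850 against a 94-metabolite list. Intensities were total-normalized; data were analyzed by PLS-DA and dose linear regression with Benjamini-Hochberg FDR.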

[8] = system: dopamine and its metabolites, DOPAL and DOPAC; assay: Dopamine and metabolites analysis in striatum; format: in vivo, Sprague Dawley rats; settings: different doses of PCB 52 IP, 3 weeks post injection, vs vehicle
Procedure, shortened: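 Female Sprague Dawley rats (4–5 weeks, 75–100 g, acclimated 1 week) got a single IP injection of corn oil or test compound in corn oil at 1, 10 or 100 mg/kg BW. They were euthanized after 3 weeks by CO2 and thoracotomy. Nigrostriatal tissue was homogenized in ice-cold 0.3 M perchloric acid and spun at 10,000 g for 10 min. Supernatant went to capillary HPLC with coulometric detection (guard +350, E1 −150, E2 +200 mV). Values are pmol/mg tissue; ANOVA with Tukey.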

[9] = male rats, single IP dose 150 mg/kg BW; ref Parkinson et al., 1983; cited from earlier work
[10] = system: CYP2B; settings: PCB 52 exposure; ref Parkinson et al., 1983; cited from earlier work
[11] = system: thyroid hormone receptor; settings: ref Kitamura et al., 2005; cited from earlier work
[12] = system: estrogenic activity; settings: ref Kitamura et al., 2005; cited from earlier work
[13] = 1, 10 or 100 mg/kg BW IP, 3 weeks, body weight-adjusted, vs vehicle
[14] = no dose-response relationship observed
[15] = 10 mg/kg BW PCB 52 IP, 3 weeks after dosing, N = 3
[16] = 100 mg/kg BW PCB 52 IP, 3 weeks after dosing, N = 5

O=S(=O)(O)Oc1cc(Cl)c(-c2cc(Cl)ccc2Cl)cc1Cl [PCB 52 sulfate]
Inhibition of SULT2A1 [1]: inhibitors
Inhibition of SULT1E1 [2]: inhibitor
Toxicity [3]: low micromolar range
Toxicity [4]: low micromolar range

Clc1ccc(Cl)c(-c2cc(Cl)ccc2Cl)c1 [PCB 52, 2,2',5,5'-Tetrachlorobiphenyl]
Ratio of mean PCB 52 tissue levels, 100 mg/kg BW vs 10 mg/kg BW dose group ([5]; brain (lowest ratio)): 2.9
Ratio of mean PCB 52 tissue levels, 100 mg/kg BW vs 10 mg/kg BW dose group ([5]; highest ratio among tissues, tissue not given): 5.6
Ratio of mean PCB 52 levels, 10 mg/kg BW vs 1 mg/kg BW dose group ([5]; liver): ~7.0 times
Ratio of mean PCB 52 levels, 10 mg/kg BW vs 1 mg/kg BW dose group ([5]; serum): approximately 4.0 times
Presence in tissues investigated (adipose, brain, liver, serum) ([5]; three weeks following the IP injection): present in all tissues investigated
Effect on bodyweight-adjusted liver weights ([6]; 10 mg/kg BW IP, 3 weeks, vs vehicle group, p < 0.05): significantly smaller; also recorded: significant decrease
Effect on overall body weight ([6]; 1, 10 or 100 mg/kg BW IP, 3-week study, vs vehicle): did not affect; also recorded: no significant impact
Effect on spleen weights [6, 13]: did not affect
Effect on thymus weights [6, 13]: did not affect
Serum L-cysteine levels [7]: decreased dose-dependent
Serum L-histidine levels [7]: dose-dependent increase
Serum cytosine levels [7]: decreased dose-dependent
Serum erythrose levels [7]: decreased dose-dependent
Serum glycine levels [7]: dose-dependent increase
Serum orotic acid levels [7]: decreased dose-dependent
Serum sphingosine levels [7]: decreased dose-dependent
Serum linoleic acid levels [7, 14]: significantly affected
Serum thymine levels [7, 14]: significantly affected
Number of significantly altered serum metabolites ([7]; out of the 81 metabolites included, raw p-values < 0.05): 9
DOPAC levels in the striatum [8]: no significant differences; also recorded: not significantly different
DOPAL levels in the striatum [8]: no significant differences; also recorded: not significantly different
Dopamine levels in the striatum [8]: no significant differences; also recorded: not significantly different
Bodyweight-adjusted liver weights vs control [9]: not significantly different
CYP2B enzyme activity in the rat liver [10]: induced

Oc1cc(Cl)c(-c2cc(Cl)ccc2Cl)cc1Cl [4-OH-PCB 52, 2,5-dichloro-4-(2,5-dichlorophenyl)phenol]
Levels in liver, mean (SD) [5, 15]: 0.15 ng/g
Levels in liver, mean (SD) [5, 16]: 0.57 ng/g
Detection in the brain [5]: observed in the brain of one animal
Detection in adipose tissue ([5]; high-dose group (100 mg/kg BW)): detected only in adipose tissue from one animal
Affinity for the thyroid hormone receptor [11]: low affinity
Estrogenic activity in vitro [12]: low estrogenic activity
Inhibition of SULT2A1 [1]: inhibitors

Oc1cc(Cl)cc(-c2cc(Cl)ccc2Cl)c1Cl [X1-PCB 52, 2,2’,5,5’-tetrachlorobiphenyl-3-ol]
Estimated mean level in the serum ([5]; 10 mg/kg BW PCB 52 IP, 3 weeks after dosing): 0.07 ng/kg BW
Levels in liver, mean (SD) [5, 15]: 0.28 ng/g
Levels in serum, mean (SD) [5, 16]: 0.69 ng/g
Levels in liver, mean (SD) [5, 16]: 0.85 ng/g
Detection in the brain [5]: observed in the brain of one animal
Detection in adipose tissue ([5]; all other exposure groups (below high dose)): below the LOD
Detection in adipose tissue ([5]; high-dose group (100 mg/kg BW)): present
